# Assay outcomes from PubChem.
# Shown are actives, neighbours in structure and some others; about 5.4% of the full set was active somewhere.
# SKKanGAS inh: S. pyogenes SKKanGAS growth inhibitors in kanamycin, primary screen, streptokinase expression inhibitor project, SKKanGAS strain, BacTiter-Glo luminescence | hit rate 1.3% among 300,000 | 6 h | inhibition, % at 7.5 µM;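 active means mean replicate score, as percent of positive control median, at least 50; inconclusive means mean below 50 but one replicate at or above 50; inactive means mean and every replicate below 50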;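 further: strain carries kanamycin resistance gene driven by streptokinase promoter and grows in 40 µg/ml kanamycin; loss of luminescence reflects streptokinase promoter inhibition or plain growth inhibition; 0% = median of DMSO wells and 100% = positive control at its reference dose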
# CSC inhib: cancer stem cell viability inhibitors, primary screen, luminescence | cancer stem cell-like cells viability | inhibition, % at 7.5 µM | hit rate 1.1% among 300,000 | AID 2717, 2010; in the data active means inhibition above about 75%; inconclusive means no clear call, values can overlap the other calls; tested in HMLE shEcad cells
# aSyn UTR inh: MLPCN primary screen, SNCA 5' untranslated region | alpha-synuclein 5'UTR reporter, inhibitor activity | inhibition, % (tested at 7.5 µM) | AID 1813, 2009 | hit rate 0.82% among 300,000; in the data active means inhibition above about 60%; inconclusive means no clear call, values can overlap the other calls;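 further: H4 neuroglioblastoma cells stably carrying SNCA 5'UTR luciferase fusion; 0% = DMSO wells and 100% = positive control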
# T cruzi inh: inhibitors of intracellular T. cruzi growth, primary screen, luminescence, NIH3T3 host cells; hit rate 1.4% among 300,000; inhibition, % (no concentration beside the values); T. cruzi beta-gal in NIH3T3, 90 h;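 active means mean inhibition across valid replicates above about 55%, limit read from the data; inconclusive means mean below that limit but half or more replicates reach it; inactive means mean below it, under half of replicates reach it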;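 further: signal also drops with host cell toxicity which is not excluded here; 0% = plate median of DMSO wells and 100% = zero luminescence signal; higher percent means less beta-gal luminescence so fewer parasites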
#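 Incubation – ≥90 h infection period, 3 h prior cell attachment · System – NIH/3T3 fibroblasts plus reporter T. cruzi · Doses – compound pinned at 50 nL/well, DMSO · Read-out basis – percent inhibition of parasite-derived β-gal signal · Signal – luminescent β-galactosidase signal after 60 min lysis · Also added – 5000 T. cruzi trypomastigotes/well · Medium – Low-serum DMEM with 2% FBS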
# Mdm2 MdmX PPI: inhibitors of human Mdm2-MdmX association, primary screen, cell-based, luminescence, split luciferase, SaOS-2, uHTS. hit rate 3% among 330,000. inhibition, % at 8 µM. AID 485346, 2010. SaOS-2 split-luciferase Mdm2/MdmX complementation. Protein Mdm4 (Homo sapiens) + E3 ubiquitin-protein ligase Mdm2 (Homo sapiens), …;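 active means inhibition of at least 50% at 8 µM in the primary screen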
# Target sequence (O15151 whole entry, looked up): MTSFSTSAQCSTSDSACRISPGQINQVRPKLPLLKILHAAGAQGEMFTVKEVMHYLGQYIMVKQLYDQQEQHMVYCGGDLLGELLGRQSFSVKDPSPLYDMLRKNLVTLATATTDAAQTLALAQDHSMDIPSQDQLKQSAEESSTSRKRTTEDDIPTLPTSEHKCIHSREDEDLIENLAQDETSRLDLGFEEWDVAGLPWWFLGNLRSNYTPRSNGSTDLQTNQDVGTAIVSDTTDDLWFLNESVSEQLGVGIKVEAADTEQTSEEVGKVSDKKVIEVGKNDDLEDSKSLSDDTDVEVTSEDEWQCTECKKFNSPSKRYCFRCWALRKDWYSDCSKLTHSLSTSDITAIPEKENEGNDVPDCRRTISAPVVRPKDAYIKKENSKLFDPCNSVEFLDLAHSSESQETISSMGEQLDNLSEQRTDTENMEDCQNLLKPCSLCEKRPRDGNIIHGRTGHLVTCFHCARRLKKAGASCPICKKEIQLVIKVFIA
# Target sequence (Q00987 whole entry, looked up): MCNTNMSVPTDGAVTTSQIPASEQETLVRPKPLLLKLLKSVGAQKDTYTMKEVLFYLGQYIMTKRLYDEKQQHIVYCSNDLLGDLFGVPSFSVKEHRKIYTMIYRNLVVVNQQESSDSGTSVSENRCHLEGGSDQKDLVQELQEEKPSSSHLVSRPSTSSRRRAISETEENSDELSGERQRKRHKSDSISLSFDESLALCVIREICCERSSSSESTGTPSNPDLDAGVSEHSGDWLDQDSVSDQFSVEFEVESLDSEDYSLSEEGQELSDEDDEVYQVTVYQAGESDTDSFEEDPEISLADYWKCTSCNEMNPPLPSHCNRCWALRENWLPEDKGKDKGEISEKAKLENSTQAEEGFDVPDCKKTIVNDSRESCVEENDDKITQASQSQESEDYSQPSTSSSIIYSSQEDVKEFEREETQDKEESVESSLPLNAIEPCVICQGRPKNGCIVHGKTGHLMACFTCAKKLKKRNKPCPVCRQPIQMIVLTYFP
# The depositor's hits bear a star; ? = inconclusive; . = no result shown; ! = repeats disagree.
SMILES,SKKanGAS inh,CSC inhib,aSyn UTR inh,T cruzi inh,Mdm2 MdmX PPI
C(=C\c1ccccc1)/CN1CCN(Cc2ccc3c(c2)OCCO3)CC1,-8.9,.,-1.9,63.7*,.
COc1ccccc1/C=N/NC(=O)C(=O)Nc1ccccc1OC(F)(F)C(F)F,1.3,-4.8,-6.6,-18.1,21.7
COC(=O)c1ccc(CN(c2ccc(C(=O)O)c(O)c2)S(=O)(=O)c2ccc(Cl)c([N+](=O)[O-])c2)cc1,54.5*,92.4*,2.7,-3.3,.
Cc1nc(SCCC(=O)O)c2cc(-c3ccccc3)sc2n1,5.0,23.5,67.1*,1.9,43.9
Cc1ccc(NC(=O)CN(C)C(=O)CSc2nnc(N)s2)cc1,.,-3.3,.,.,7.0
COc1ccccc1N1CCN(C(=O)/C=C/c2c(Cl)nc3ccccn23)CC1,68.6*,12.8,19.2,12.8,-13.7
O=S(=O)(Nc1c(S(=O)(=O)c2ccccc2)c2nc3ccccc3nc2n1C1CCCCC1)c1ccccc1,91.0*,106.4*,13.7,0.3,.
O=C(O)c1cnc(-c2ccccc2)nc1Sc1ccc(Cl)cc1Cl,?,67.1,5.7,-7.6,12.3
O=C(NNC(=O)c1ccccc1OCc1ccccc1Cl)c1csc(N2CCOCC2)n1,60.2*,.,0.3,38.5,46.6
Cc1cc(Cl)c(OCCOCCN2CCCCC2)c(Br)c1,2.4,63.1,-21.1,30.9,-7.5
O=C(CCc1ccc(S(=O)(=O)N2CCOCC2)cc1)Nc1ccc(F)cc1[N+](=O)[O-],.,-13.2,.,.,8.9
O=C1C(Nc2ccccc2)=C(N2CCCCC2)C(=O)c2ccccc21,31.6,4.4,14.6,48.0,42.1
Cc1nc(N)sc1N=Nc1ccc(F)cc1,80.9*,-4.5,-106.9,10.9,-38.8
Cc1ccc(NC(=S)NNC(=S)Nc2cccc(C(F)(F)F)c2)cc1,87.8*,47.9,-36.1,44.0,-8.2
CCN(CC)CCOc1ccc(Br)cc1,2.0,-3.3,15.1,-0.2,-6.6
COc1ccc(NC(=O)CON=CC(=O)Nc2ccc(C)cc2)c(OC)c1,.,-12.8,.,.,-6.9
CC(C)(C)c1ccc(Cn2ccc(-c3ccc4c(c3)OCO4)n2)cc1,53.1*,-0.1,-14.1,-12.4,-33.6
NC(=O)CSc1n[nH]c(=O)n1CCc1ccccc1,8.8,3.1,5.0,-26.6,-9.3
CCC(Oc1ccccc1)C(=O)NC1C(=O)N2C1SC(C)(C)C2C(=O)O (configuration not stated),111.2*,2.4,-7.1,-16.3,13.3
COc1ccc(C2C(C#N)=C(N)Oc3cccc(O)c32)cc1 (configuration not stated),4.5,-7.8,6.9,-2.0,31.9
CCC(CC)NC(=O)c1cc2c(C)nn(Cc3ccccc3Cl)c2s1,1.4,-14.2,70.5*,29.0,15.5
Clc1ccc(SCc2cc(Cl)nc(-c3ccccc3)n2)cc1,66.9*,-0.4,8.0,-3.7,-5.4
CC(C)c1ccc(C(=O)NCCCN(C)C)cc1,-12.0,-9.1,-3.5,60.5*,-1.7
CCOC(=O)c1c(NC(=O)C2C3C=CC(CC3)C2C(=O)O)sc(C)c1C (configuration not stated),3.2,13.1,10.2,-9.9,12.1
COc1ccccc1NCC(=O)N/N=C/c1cccnc1,-0.4,-8.2,4.6,-8.9,0.0
SMILES,SKKanGAS inh,CSC inhib,aSyn UTR inh,T cruzi inh,Mdm2 MdmX PPI
CCC(C)c1ccc(C(C)NC(=S)NC2CCCCC2)cc1 (configuration not stated),50.4*,1.5,4.8,37.9,48.9
Cc1ccc(S(=O)(=O)N(C)CC(=O)Nc2nc3ccccc3s2)cc1,10.0,-2.4,4.6,8.9,26.1
N#Cc1ccc(C(=O)Nc2nc(SCc3ccc(Cl)cc3)n[nH]2)cc1,86.8*,25.5,4.1,25.5,46.7
N#C/C(=C1/C(=O)Nc2ccc(Br)cc21)c1ccccn1,-7.7,-8.7,-40.5,4.3,16.5
O=S(=O)(Nc1ccc(-c2csc(-c3ccccc3)n2)cc1)c1ccc(F)cc1,97.9*,.,-0.6,67.6*,35.3
Cc1cccc(N/N=C/c2ccccc2O)c1,3.2,94.1*,-182.0,7.9,-67.6
COCCNC(=O)CSc1nc2cc(OC)c(OC)cc2c(=O)n1Cc1ccc(OC)cc1,8.0,-5.3,19.9,-2.9,15.6
COc1ccccc1/C=C/C=N/n1c(C)nnc1C,-8.4,-11.9,8.8,-2.5,-1.1
CCC1(c2ccccc2)NC(=O)N(CC(=O)NNC(=O)c2ccc(F)cc2)C1=O (configuration not stated),.,.,.,.,1.8
CC(C)c1cc(C(=O)N/N=C/c2c[nH]c3ccccc23)n[nH]1,-2.9,24.1,21.1,-5.2,4.2
CC1CCN(CCCNC(=O)c2cc3c(Cl)nc4ccccc4c3s2)CC1,3.7,10.1,-53.5,56.0*,15.8
O=C(Nc1ccncc1)Nc1ccc(Cl)cc1,-9.1,-0.9,-50.9,44.7,5.1
COc1cc2[nH]c(C(=O)Nc3ccc4c(c3)OCCO4)cc2c(OC)c1OC,-6.7,14.2,-52.1,1.7,36.4
Nc1ccc2nc(-c3cc(Cl)c(N)c(Cl)c3)[nH]c2c1,63.3*,4.3,-279.5,-9.4,-42.4
COc1cc(/C=C2/SC(=NCc3ccccc3)N(Cc3ccccc3)C2=O)ccc1O,85.2*,0.2,22.2,-10.6,44.2
C=CCn1c(SCC(=O)Nc2ccccc2OC)nc2c([nH]c3ccccc32)c1=O,10.2,4.8,25.6,4.5,37.7
CC(SCc1ccccc1)C(=O)Nc1ccc(F)cc1 (configuration not stated),-1.7,-16.4,-35.8,-9.0,-8.9
CCCC[C@@H]1C[C@H]1[C@@H](NC(=O)c1ccccc1)c1ccccc1C(F)(F)F,6.8,17.2,2.4,-9.9,17.5
Cc1ccc(-c2ccc(OC(=O)c3ccc(=O)[nH]c3)c(C)c2)cc1,30.4,75.8*,-21.1,1.6,13.0
CCOC(=O)c1c(NC(=O)c2cccs2)sc(CC)c1-c1cccs1,59.6*,71.4,17.0,33.5,3.4
